Source: ChEMBL document CHEMBL1151860, “Asymmetric synthesis and biological evaluation of Danshensu derivatives as anti-myocardial ischemia drug candidates” (Bioorg Med Chem, 2009)
Active and inactive are the calls of the source. The calls are words filed in the database; no cut-off is given here.

Legend:
Rattus norvegicus [1] = species: Rattus norvegicus; experiment: Cytoprotective effect against hypoxia-induced Sprague-Dawley rat NRVM assessed as increase in cell viability pretreated for 12 hrs before hypoxia induction at 1 umol/L measured after 5 hrs by MTT assay relative to control; type: functional
Procedure, shortened: (§1)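 Neonatal rat ventricular myocytes were obtained by trypsin digestion, preplated for 2 h, then seeded at 1 × 10⁶ cells/ml in DMEM with 10% FBS, penicillin/streptomycin and 5-bromo-deoxyuridine at 37 °C, 5% CO₂. After 48 h they were given compound for 12 h, then 5 h hypoxia. Viability was read by MTT and damage by LDH leakage; means SE.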

Rattus norvegicus [2] = species: Rattus norvegicus; experiment: Cytoprotective effect against hypoxia-induced Sprague-Dawley rat NRVM assessed as decrease in cellular damage pretreated for 12 hrs before hypoxia induction at 1 umol/L; type: functional
Rattus norvegicus [3] = species: Rattus norvegicus; experiment: Cytoprotective effect against hypoxia-induced Sprague-Dawley rat NRVM assessed as decrease in LDH leakage pretreated for 12 hrs before hypoxia induction at 1 umol/L relative to control; type: functional; procedure, shortened: as §1
Rattus norvegicus [4] = species: Rattus norvegicus; experiment: Antioxidant activity against hypoxia-induced lipid peroxidation in Sprague-Dawley rat NRVM assessed as decrease in malondialdehyde content at 1 umol/l relative to hypoxia control; type: functional
[5] = Antiapoptotic activity against hypoxia-induced Sprague-Dawley rat NRVM assessed as increase in bcl2 mRNA level at 1 umol/l by RT-PCR; type: functional
[6] = Antiapoptotic activity against hypoxia-induced morphological changes in Sprague-Dawley rat NRVM assessed as decrease in nuclear condensation at 1 umol/l by Heochst dye relative to hypoxia induced control; type: functional
Procedure, shortened: (§2)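 Cultured neonatal rat ventricular myocytes (trypsin-dissociated, 2 h preplating, DMEM/10% FBS with 5-bromo-deoxyuridine, 37 °C, 5% CO₂) were pretreated 12 h with compound after 48 h culture, then made hypoxic for 5 h. Nuclei were Hoechst-stained to score shrinkage and condensation.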

[7] = Antiapoptotic activity against hypoxia-induced morphological changes in Sprague-Dawley rat NRVM assessed as decrease in nuclei shrunk at 1 umol/l by Heochst dye relative to hypoxia induced control; type: functional; procedure, shortened: as §2
[8] = Antiapoptotic activity against hypoxia-induced Sprague-Dawley rat NRVM assessed as decrease in bax protein level at 1 umol/l by Western blot analysis; type: functional
[9] = Antiapoptotic activity against hypoxia-induced Sprague-Dawley rat NRVM assessed as increase in bcl2 protein level at 1 umol/l by Western blot analysis; type: functional
Procedure, shortened: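 Myocytes were pretreated 12 h, then made hypoxic for 5 h and lysed at the end of hypoxia. Lysates were spun at 10,000 r/min for 10 min and protein quantified by BCA. Samples were transferred to PVDF and blocked 2 h at RT in TBS with 5% skim milk. For bcl-2, blots were probed 1 h at RT with rabbit anti-rat polyclonal antibody in TBS-T.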

[10] = Antiapoptotic activity against hypoxia-induced Sprague-Dawley rat NRVM assessed as decrease in bax mRNA level at 1 umol/l by RT-PCR; type: functional
[11] = Antiapoptotic activity against hypoxia-induced Sprague-Dawley rat NRVM assessed as decrease in caspase 3 mRNA level at 1 umol/l by RT-PCR; type: functional
Rattus norvegicus [12] = experiment: Cardioprotective effect in Sprague-Dawley rat myocardial infarction model assessed as decrease in infarct size at 60 mg/kg, ip treated 7 days before myocardial infarction surgery and after 2 days once daily by TTC staining; type: functional, organism-based; design: dose 60 mg/kg; conditions: Myocardium
Procedure, shortened: (§3)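 Male Sprague-Dawley rats (230–250 g), anaesthetised with 7% chloral hydrate (60 mg/kg ip), intubated and ventilated; left coronary artery ligated (sham: no ligation). Five randomised groups: MI, sham, MI plus drug at 15, 30 or 60 mg/kg ip once daily. Hearts excised 2 days post-ligation, ventricles cut into five transverse slices, 1% TTC at 37 °C for 15 min; unstained area taken as infarct. Means SE.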

Rattus norvegicus [13] = experiment: Cardioprotective effect in Sprague-Dawley rat myocardial infarction model assessed as decrease in serum LDH level at 15 to 60 mg/kg, ip treated 7 days before myocardial infarction surgery and after 2 days once daily; type: functional, organism-based
Procedure, shortened: (§4)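 Male Sprague-Dawley rats (230–250 g) were anaesthetised with chloral hydrate (60 mg/kg ip), intubated and ventilated, and the left coronary artery ligated; sham rats were not ligated. Drug at 15, 30 or 60 mg/kg ip was given once daily from 7 days before to 2 days after surgery. Serum LDH, CK, SOD and MDA were measured by diagnostic kit; means SE, n = 6, P < 0.05.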

Rattus norvegicus [14] = experiment: Cardioprotective effect in Sprague-Dawley rat myocardial infarction model assessed as decrease in infarct size at 30 mg/kg, ip treated 7 days before myocardial infarction surgery and after 2 days once daily by TTC staining; type: functional, organism-based; design: dose 30 mg/kg; conditions: Myocardium; procedure, shortened: as §3
Rattus norvegicus [15] = experiment: Cardioprotective effect in Sprague-Dawley rat myocardial infarction model assessed as decrease in serum malondialdehyde level at 15 to 60 mg/kg, ip treated 7 days before myocardial infarction surgery and after 2 days once daily; type: functional, organism-based; procedure, shortened: as §4
Rattus norvegicus [16] = experiment: Cardioprotective effect in Sprague-Dawley rat myocardial infarction model assessed as decrease in serum creatine kinase level at 15 to 60 mg/kg, ip treated 7 days before myocardial infarction surgery and after 2 days once daily; type: functional, organism-based; procedure, shortened: as §4
Rattus norvegicus [17] = experiment: Cardioprotective effect in Sprague-Dawley rat myocardial infarction model assessed as increase in serum SOD level at 15 to 60 mg/kg, ip treated 7 days before myocardial infarction surgery and after 2 days once daily; type: functional, organism-based; procedure, shortened: as §4
Rattus norvegicus [18] = experiment: Cardioprotective effect in Sprague-Dawley rat myocardial infarction model assessed as decrease in infarct size at 15 mg/kg, ip treated 7 days before myocardial infarction surgery and after 2 days once daily by TTC staining; type: functional, organism-based; design: dose 15 mg/kg; conditions: Myocardium; procedure, shortened: as §3

| Compound | Activity (Rattus norvegicus [1]) | Activity (Rattus norvegicus [2]) | Activity (Rattus norvegicus [3]) | Activity (Rattus norvegicus [4]) | Activity [5] | Activity [6] | Activity [7] | Activity [8] | Activity [9] | Activity [10] | Activity [11] | Activity (Rattus norvegicus [12]) | Activity (Rattus norvegicus [13]) | Activity (Rattus norvegicus [14]) | Activity (Rattus norvegicus [15]) | Activity (Rattus norvegicus [16]) | Activity (Rattus norvegicus [17]) | Activity (Rattus norvegicus [18]) |
| --- | --- | --- | --- | --- | --- | --- | --- | --- | --- | --- | --- | --- | --- | --- | --- | --- | --- | --- |
| COC(=O)[C@@H](Cc1ccc2c(c1)OCO2)OC(C)=O | Active | Active | Active | Active | – | – | – | – | – | – | – | – | – | – | – | – | – | – |
| COC(=O)C(Cc1ccc(OC(C)=O)c(OC(C)=O)c1)OC(C)=O (racemic) | Active | – | Active | – | – | – | – | – | – | – | – | – | – | – | – | – | – | – |
| COC(=O)C(Cc1ccc2c(c1)OCO2)OC(C)=O (racemic) | Active | – | Active | – | – | – | – | – | – | – | – | – | – | – | – | – | – | – |
| COC(=O)[C@@H](Cc1ccc(OC(C)=O)c(OC(C)=O)c1)OC(C)=O | Active | Active | Active | Active | Active | Active | Active | Active | Active | Active | Active | – | – | – | – | – | – | – |
| CC(=O)O/C(=C\c1ccc(O)c(O)c1)C(=O)O | Active | – | Active | Active | Active | Active | Active | Active | Active | Active | Active | Active | Active | inactive | Active | Active | Active | inactive |
